Data from ChEMBL document CHEMBL1125515, “DNA-directed alkylating agents. 5. Acridinecarboxamide derivatives of (1,2-diaminoethane)dichloroplatinum(II)” (J Med Chem, 1992).

How the values were obtained:
[1] = In Vitro evaluation for the growth inhibition of Subline (P388/CP) Leukemia cell lines; type: functional, cell-based, Mus musculus
Method in brief: (§1)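 Cells were continuously exposed to drug for 72 h in 96-well cultures. IC50 is the drug concentration (μM) inhibiting cell growth by 50%. Determinations were run in triplicate.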

Mus musculus [2] = assay: Compound was treated in vivo for percent increase in life span of treated animals (optimal dose 100 mg/kg, ip) compared with […]/W bearing control animals; type: functional
P388 = assay: In Vitro evaluation for the growth inhibition of Wildtype P388 Leukemia cell lines; type: functional, cell-based; conditions: Mus musculus; method in brief: as §1
Mus musculus [3] = assay: Compound was treated in vivo for percent increase in life span of treated animals (optimal dose 45 mg/kg, ip) compared with […]/W bearing control animals; type: functional
[4] = In Vitro evaluation for the growth inhibition of Subline (P388/AMSA) Leukemia cell lines; type: functional, cell-based, Mus musculus; method in brief: as §1
Mus musculus [5] = assay: Compound was treated in vivo for percent increase in life span of treated animals (optimal dose 13.3 mg/kg) compared with […]/CP bering control animals; type: functional, organism-based; set-up: dose 13.3 mg/kg; conditions: at 13.3 mg/kg
Mus musculus [6] = assay: Compound was treated in vivo for percent increase in life span of treated animals (optimal dose 13.3 mg/kg, ip) compared with […]/W bearing control animals; type: functional, organism-based; set-up: dose 13.3 mg/kg; conditions: at 13.3 mg/kg
Mus musculus [7] = assay: Compound was treated in vivo for percent increase in life span of treated animals (optimal dose 20 mg/kg, ip) compared with […]/W bearing control animals; type: functional
Mus musculus [8] = assay: Compound was treated in vivo for percent increase in life span of treated animals (optimal dose 30 mg/kg, ip) compared with […]/W bearing control animals; type: functional
Mus musculus [9] = assay: Compound was treated in vivo for percent increase in life span of treated animals (optimal dose 65 mg/kg, ip) compared with P338/W bearing control animals; type: functional
Mus musculus [10] = assay: Compound was treated in vivo for percent increase in life span of treated animals (optimal dose 5.3 mg/kg, ip) compared with P338/W bearing control animals; type: functional, organism-based; set-up: dose 5.3 mg/kg; conditions: at 5.3 mg/kg
Mus musculus [11] = assay: Compound was treated in vivo for percent increase in life span of treated animals (optimal dose 5.5 mg/kg, ip) compared with P338/W bearing control animals; type: functional, organism-based; set-up: dose 5.5 mg/kg; conditions: at 5.5 mg/kg

Row | Compound | IC50 ([1]; Mus musculus) | IC50 (P388) | IC50 ([4]; Mus musculus) | also measured
1 | Cl.NCCNCCCNC(=O)c1ccc2nc3ccccc3cc2c1 | 4.9 µM | 3.8 µM | – | Increase in life-span (Mus musculus [2]): <20%
2 | Cl.NCCNCCCNC(=O)c1cccc2c(N)c3ccccc3nc12 | 2.6 µM | 3.1 µM | 0.87 µM | Increase in life-span (Mus musculus [3]): 45%
3 | Cl.NCCNCCCCCCNC(=O)c1ccc2nc3ccccc3cc2c1 | 3.8 µM | 3.6 µM | – | Increase in life-span (Mus musculus [2]): <20%
4 | DICHLORO(ETHYLENEDIAMINE) PLATINUM (II) [listing 1 of 2 here] | – | – | – | Increase in life-span (Mus musculus [5]): < 20%; Increase in life-span (Mus musculus [6]): 70%
5 | DICHLORO(ETHYLENEDIAMINE) PLATINUM (II) [listing 2 of 2 here] | – | – | – | IC50 [1]: 1.03 µM
6 | Cl.NCCNCCCCCCNC(=O)c1cccc2cc3ccccc3nc12 | 0.35 µM | 0.51 µM | 1.1 µM | Increase in life-span (Mus musculus [7]): 23%
7 | Cl.NCCNCCCNC(=O)c1cccc2cc3ccccc3nc12 | 0.59 µM | 0.74 µM | 1.6 µM | Increase in life-span (Mus musculus [8]): 64%
8 | Cl.NCCNCCCCCCNC(=O)c1cccc2c(N)c3ccccc3nc12 | 2.3 µM | 5.2 µM | – | Increase in life-span (Mus musculus [9]): <20%
9 | CISPLATIN [listing 1 of 2 here] | – | – | – | Increase in life-span (Mus musculus [10]): 120%; Increase in life-span (Mus musculus [11]): < 20%
10 | CISPLATIN [listing 2 of 2 here] | – | – | – | IC50 [1]: 5.3 µM; IC50 [4]: 5.5 µM
